Experimental data pooled from the literature.
Organism: Clostridioides difficile
Read-out: microbial growth

Structure (SMILES)	method	strain	time	MIC
Cc1ncc([N+](=O)[O-])n1CCO	broth dilution	630	–	> 0.5 µg/mL
N#Cc1ccc(Oc2ccc(-c3noc(-c4ccc(O)cc4)n3)cc2)cc1	broth dilution	ATCC43255	48 h	8 to 128 µg/mL
O=C(NCc1nc(-c2ccc(Br)cc2)c[nH]1)[C@H]1CSC(c2ccccn2)=N1	broth dilution	R20291	24 h	> 50 µg/mL
O=C(Nc1ncc([N+](=O)[O-])s1)C1CCCCC1	agar dilution	VPI10463	18 h	5.9 µM
COCCNc1ccc(-c2nc(-c3ccc(Oc4ccccc4)cc3)no2)cc1	broth dilution	–	48 h	8 µg/mL
Oc1cc(-c2nc(-c3ccc(Oc4ccc(C(F)(F)F)cc4)cc3)no2)cc(F)c1O	broth dilution	ATCC43255	48 h	128 µg/mL
Cl.NCCCc1ccc(Oc2ccc(-c3noc(-c4ccc(O)cc4)n3)cc2)cc1	broth dilution	–	48 h	2 µg/mL
O=C(NCc1nc(-c2ccc(Br)cc2)c[nH]1)Nc1nc2ccc(OC(F)(F)F)cc2s1	broth dilution	R20291	24 h	12.5 to 25 µg/mL
Oc1ccc(Oc2ccc(-c3noc(-c4ccc(O)cc4)n3)cc2)cc1	broth dilution	ATCC43255	48 h	8 to 128 µg/mL
O=C(O)Cc1ccc(Oc2ccc(-c3noc(-c4ccc(O)cc4)n3)cc2)cc1	broth dilution	–	48 h	50 µg/mL
